# Most compounds without a hit are left out; they make up all but 2.1% or so of the library.
# Runt-SMMHC FRET – inhibitors of human RUNX1 Runt domain binding to CBFb-SMMHC | Cerulean-Runt/Venus-CBFb-SMMHC FRET ratio 530/480, 1 h | Q01196+Q13951 | inhibition, % at 20 µM | actives 0.74% (n = 220,000);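 active means mean inhibition across duplicate retests at 20 µM reaching about 50%, limit read from the data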;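 further: 0% = DMSO wells and 100% = wells with excess untagged CBFb-SMMHC; inhibitors lower the FRET ratio by blocking Runt binding to CBFb-SMMHC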
# p97 ATPase inh – human p97 ATPase inhibition | recombinant p97 ATPase, Kinase-Glo ATP luminescence, 3 h | inhibition, % at 8 µM | actives 0.42% (n = 220,000) | AID 1481; in the data active means inhibition above about 15%;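 further: 0% = DMSO vehicle and 100% = wells lacking enzyme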
# Hck-Nef inh – blocks Nef-activated human Hck kinase; Recombinant Hck-YEEI plus Nef, Z-Lyte FRET kinase assay; P08631; AID 463187; actives 0.68% (n = 220,000); inhibition, % at 20 µM;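 active means Hck-Nef kinase inhibition above about 50%, limit read from the data; inactive means inhibition below that limit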;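 further: 0% = DMSO with Hck plus Nef and 100% = Hck alone without Nef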
# Target sequence (P08631 whole entry, looked up): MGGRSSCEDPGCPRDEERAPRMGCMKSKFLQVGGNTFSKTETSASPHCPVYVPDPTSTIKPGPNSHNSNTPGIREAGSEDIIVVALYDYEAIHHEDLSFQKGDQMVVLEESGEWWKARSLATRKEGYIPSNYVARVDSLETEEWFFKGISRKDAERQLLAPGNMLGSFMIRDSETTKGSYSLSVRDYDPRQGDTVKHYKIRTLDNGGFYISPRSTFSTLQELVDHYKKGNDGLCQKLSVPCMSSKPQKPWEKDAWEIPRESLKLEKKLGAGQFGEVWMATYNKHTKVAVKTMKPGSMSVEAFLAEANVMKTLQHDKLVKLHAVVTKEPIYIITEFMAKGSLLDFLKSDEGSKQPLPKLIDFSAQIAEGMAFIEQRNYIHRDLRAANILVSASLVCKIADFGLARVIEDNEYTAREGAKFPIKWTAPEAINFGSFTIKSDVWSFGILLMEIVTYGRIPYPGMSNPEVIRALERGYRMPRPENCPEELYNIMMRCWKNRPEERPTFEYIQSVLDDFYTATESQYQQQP
# TbHK1 inh – T. brucei hexokinase 1 inhibition; actives 0.11% (n = 220,000); recombinant TbHK1, G6PDH-coupled NADH A340; inhibition, % at 10 µM;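 active means inhibition of 50% or more in the single-dose primary screen; inactive means inhibition below 50%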
# RanGTP-Impb inh – disruptors of Ran-importin-beta complex formation – biochemical, FRET, CFP-Ran, YFP-importin-beta, homogeneous, primary screen; cell-free CFP-Ran/YFP-importin-beta FRET ratio; actives 1.1% (n = 300,000); inhibition, % (test concentration not listed);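 active means more than half of the replicate wells show a fall in the fluorescence ratio signal beyond about 16%, limit read from the data, passing the limit was not always enough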;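 further: 0% = DMSO wells and 100% = Ran loaded with GDP instead of GTP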
# Runt-CBFb FRET – Runt domain-CBFb interaction inhibition. Q01196+Q13951. Cerulean-Runt/Venus-CBFb FRET ratio 530/480, 1 h. inhibition, % at 20 µM. actives 0.46% (n = 220,000). AID 1496;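 active means inhibition over about 50% at 20 µM in the single-dose screen, limit read from the data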;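 further: 0% = DMSO wells and 100% = excess unlabeled CBFb competitor control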
#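 test system = Cerulean-tagged RUNX1 Runt domain (FRET donor) fusion protein | reagent = Venus-CBFb binding partner, 100 nM | incubation = protein complex preformed 1 h, compound exposure 1 h, room temperature, dark | detection = FRET fluorescence | read-out basis = loss of energy transfer signal | controls = 5 µM unlabeled CBFb as full-inhibition high control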
# YIC FRET counter – counter-screen: alters YIC FRET probe signal. Purified YIC probe, intramolecular FRET ratio YFP/CFP. actives 40% (n = 1,000). AID 435026. IC50, µM. shares compounds with RanGTP-Impb inh;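 active means fitted half-maximal inhibitory concentration no more than tenfold above the top dose tested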
# Starred values were filed as active, the others as inactive; x = no result shown.
SMILES,Runt-SMMHC FRET,p97 ATPase inh,Hck-Nef inh,TbHK1 inh,RanGTP-Impb inh,Runt-CBFb FRET,YIC FRET counter
CCSc1ncc(Cl)c(C(=O)Nc2sc3c(c2C(=O)NCc2cccnc2)CCCC3)n1,-26,4,25,-2,4,-19,x
CNC(=O)c1c(C)[nH]c(=S)c(C#N)c1-c1ccco1,45,13,-163,-18,31*,31,>50
Cc1sc(NC(=O)c2oc3ccccc3c2C)c(C#N)c1C,-1,3,7,-13,25*,3,>50
Fc1ccc(N/N=C/c2ccncc2)c(F)c1,-2,-6,0,-46,-3,0,x
O=C(O)c1ccc2oc(=O)c(S(=O)(=O)c3ccc(F)cc3)cc2c1,x,x,x,x,1,x,x
Cc1ccc(/C=C/C(=O)Nc2cccc3ncccc23)o1,66,-4,0,-39,17*,9,>50
COc1ccc(OCC(=O)NNc2c3ccccc3nc3ccccc23)cc1,9,6,1,-1,27*,6,>50
N=c1sccn1CC(=O)NCc1ccc(Cl)cc1Cl,-2,14,16,-1,3,1,x
COc1cccc(C(C(=O)NC2CCCC2)N(C(=O)c2ccco2)c2ccc(NC(C)=O)cc2)c1OC (stereo unspecified),x,x,x,x,-1,x,x
CC(C)N(Cc1cn(C)nc1-c1cccc(Cl)c1)Cc1nccn1C,1,-4,1,1,-3,-2,x
CCOC(=O)/C(C#N)=C1/C=Nc2ccccc2N1,-33,-13,-5,-8,27*,-8,>26
COc1ccc(/C=C2\SC(=S)N(CC(=O)OCC(=O)Nc3ccc([N+](=O)[O-])cc3OC)C2=O)cc1,-55,7,24,-16,x,-29,x
CNc1ccc(Br)cc(C(=O)/C=C/c2ccc(OC)cc2)c1=O,-3,5,28,-22,-3,8,x
N#C/C(=C/c1ccc(N2CCOCC2)o1)C(=O)Nc1ccccc1,-70,5,8,-1,31*,13,15*
Cc1ccc2cc(C#N)c(N3CCCN(C(=O)C4CCCO4)CC3)nc2c1 (stereo unspecified),2,0,12,3,18*,4,26*
COc1ccc2cc(C(=O)NC3CCCCC3)c(=O)oc2c1,0,-4,0,-12,-1,4,x
COc1ccc(N2C(=O)c3ccccc3NC2c2cccnc2)cc1 (stereo unspecified),3,5,41,-9,16*,0,>50
CCN1/C(=C2\SC(=S)N(Cc3ccccc3)C2=O)Sc2ccccc21,-27,4,3,8,24*,-153,>50
COc1ccccc1NC(=O)C(C)OC(=O)c1nc2nc(C)cc(C)n2n1 (stereo unspecified),x,x,x,x,-4,x,x
COc1cccc(C(NC(=O)c2ccccc2F)NC(=O)c2ccccc2F)c1,4,1,4,-1,-7,-4,x
O=C(/C=C/c1cccs1)Nc1ccc([N+](=O)[O-])cc1,0,-2,0,-15,19*,-6,>50
CC1Cc2cc(S(=O)(=O)NCc3ccccc3)ccc2N1C(=O)C1CC1 (stereo unspecified),x,x,x,x,18*,x,>50
CCCC(=O)NNc1c2ccccc2nc2ccccc12,26,3,1,0,21*,40,>50
O=C(Nc1nnc(S(=O)(=O)N2CCN(c3ccc(F)cc3)CC2)s1)c1ccccc1,x,x,x,x,-1,x,x
CC1=NN(c2nc(-c3ccc(C)cc3)cs2)C(=O)C1N=Nc1cccc(C)c1 (stereo unspecified),-7,4,2,2,-1,-4,x
N#C/C(=C/c1ccc(O)c(O)c1)c1nc2ccccc2[nH]1,x,x,x,x,39*,x,3.9*
Cc1cc(NCCN(C)C)n2nc(-c3cccs3)cc2n1,7,-3,6,-13,17*,4,24*
CC(=O)Oc1cc2oc(=O)cc(C)c2cc1OC(C)=O,42,-3,68*,-13,30*,81*,45*
CN(C)CCCN(C(=O)c1ccc(Br)s1)c1nc2cc3c(cc2s1)OCCO3,x,x,x,x,22*,x,>50

# High-throughput results: PubChem, several laboratories
